In ChEMBL document CHEMBL1765017, “Homoisoflavonoids: natural scaffolds with potent and selective monoamine oxidase-B inhibition properties” (J Med Chem, 2011):

Columns and labels:
[1] = target: T1, Amine oxidase [flavin-containing] A (Homo sapiens, UniProt P21397); experiment: Inhibition of human recombinant MAO-A expressed in baculovirus infected BTI-TN-5B1-4 insect sells assessed as hydrogen peroxide production at 100 uM by fluorimetric method; settings: for inhibition (INH): human, bti-tn-5b1-4, 100 µM; for inhibition at 100 µM: BTI-TN-5B1-4, human
T1 sequence (P21397 whole entry): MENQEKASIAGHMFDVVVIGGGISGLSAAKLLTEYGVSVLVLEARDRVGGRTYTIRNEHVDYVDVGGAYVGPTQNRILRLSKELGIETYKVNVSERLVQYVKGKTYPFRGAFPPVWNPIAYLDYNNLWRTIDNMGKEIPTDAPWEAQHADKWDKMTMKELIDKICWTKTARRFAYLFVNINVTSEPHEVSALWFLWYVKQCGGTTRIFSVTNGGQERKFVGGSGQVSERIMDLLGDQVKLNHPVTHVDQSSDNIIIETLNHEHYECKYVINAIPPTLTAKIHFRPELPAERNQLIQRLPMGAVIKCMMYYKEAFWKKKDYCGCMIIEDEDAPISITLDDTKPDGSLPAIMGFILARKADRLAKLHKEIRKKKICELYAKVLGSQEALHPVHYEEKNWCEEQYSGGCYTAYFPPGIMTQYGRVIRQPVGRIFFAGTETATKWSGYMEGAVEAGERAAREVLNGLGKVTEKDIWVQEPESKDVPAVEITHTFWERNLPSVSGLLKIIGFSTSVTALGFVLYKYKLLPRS
Method in brief: (§1)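 Microsomal human MAO-A or MAO-B from BTI-TN-5B1-4 insect cells infected with recombinant baculovirus carrying the isoform cDNA. p-Tyramine was the substrate for both isoforms. H2O2 production was detected fluorimetrically with the Amplex Red reagent. Compounds were checked for direct reaction with Amplex Red. Highest concentrations tested were 100 μM, or 1 mM for some compounds.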

[2] = target: T2, Amine oxidase [flavin-containing] B (Homo sapiens, UniProt P27338); experiment: Inhibition of human recombinant MAO-B expressed in baculovirus infected BTI-TN-5B1-4 insect sells assessed as hydrogen peroxide production at 100 uM by fluorimetric method; settings: for inhibition (INH): human, bti-tn-5b1-4, 100 µM; for inhibition at 100 µM: BTI-TN-5B1-4, human; method in brief: as §1
T2 sequence (P27338 whole entry): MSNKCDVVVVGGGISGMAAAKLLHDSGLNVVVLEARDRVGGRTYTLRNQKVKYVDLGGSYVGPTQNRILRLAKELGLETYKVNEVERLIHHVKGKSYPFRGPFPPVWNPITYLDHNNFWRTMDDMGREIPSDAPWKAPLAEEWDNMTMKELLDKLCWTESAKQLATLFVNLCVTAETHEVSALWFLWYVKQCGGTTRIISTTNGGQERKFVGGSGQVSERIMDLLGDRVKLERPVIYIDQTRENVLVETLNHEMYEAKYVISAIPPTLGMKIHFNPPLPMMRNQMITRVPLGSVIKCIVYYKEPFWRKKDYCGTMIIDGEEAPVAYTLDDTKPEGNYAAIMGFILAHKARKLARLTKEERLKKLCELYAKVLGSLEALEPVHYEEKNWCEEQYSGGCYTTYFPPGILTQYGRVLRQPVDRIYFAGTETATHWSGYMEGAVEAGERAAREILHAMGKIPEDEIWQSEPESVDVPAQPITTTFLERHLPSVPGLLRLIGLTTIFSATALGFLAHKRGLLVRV

[3] = target: T2, Amine oxidase [flavin-containing] B; experiment: biochemical; assay type: cell-based, BTI-TN-5B1-4
[4] = target: T1, Amine oxidase [flavin-containing] A; experiment: Inhibition of human recombinant MAO-A expressed in baculovirus infected BTI-TN-5B1-4 insect sells assessed as hydrogen peroxide production by fluorimetric method
Homo sapiens = species on record: Homo sapiens; experiment: Selectivity index, ratio of IC50 for human MAO-A to IC50 for human MAO-B
Method in brief: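 SI = IC50(hMAO-A)/IC50(hMAO-B). IC50s come from the Amplex Red fluorimetric assay of H2O2 from p-tyramine using baculovirus-expressed human isoforms, mean ± SEM of five experiments.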

[5] = target: T1, Amine oxidase [flavin-containing] A; experiment: Inhibition of human recombinant MAO-A expressed in baculovirus infected BTI-TN-5B1-4 insect sells assessed as hydrogen peroxide production at 500 uM measured after repeated washing by fluorimetric method; settings: BTI-TN-5B1-4, human
Method in brief: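 Microsomal hMAO-A from insect cells infected with recombinant baculovirus. After exposure to inhibitor, the enzyme was washed repeatedly by centrifugation-ultrafiltration. Remaining activity was then read by Amplex Red fluorescence as H2O2 formed from p-tyramine. Percent inhibition is compared with before washing by ANOVA/Dunnett's. Mean ± SEM, n = 5.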

[6] = target: T1, Amine oxidase [flavin-containing] A; experiment: Inhibition of human recombinant MAO-A expressed in baculovirus infected BTI-TN-5B1-4 insect sells assessed as hydrogen peroxide production at 500 uM by fluorimetric method; settings: BTI-TN-5B1-4, human
Method in brief: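 Microsomal hMAO-A from insect cells (BTI-TN-5B1-4) infected with recombinant baculovirus carrying the hMAO-A cDNA. Fluorimetric Amplex Red assay measures H2O2 formed from p-tyramine, the substrate. Percent inhibition is expressed against control activity, given as pmol p-tyramine oxidised per min. Mean ± SEM of five experiments.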

[7] = target: T2, Amine oxidase [flavin-containing] B; experiment: Inhibition of human recombinant MAO-B expressed in baculovirus infected BTI-TN-5B1-4 insect sells assessed as hydrogen peroxide production at 1 mM by fluorimetric method; settings: bti-tn-5b1-4, 1000 µM; method in brief: as §1
[8] = target: T2, Amine oxidase [flavin-containing] B; experiment: Inhibition of human recombinant MAO-B expressed in baculovirus infected BTI-TN-5B1-4 insect sells assessed as hydrogen peroxide production at 10 nM measured after repeated washing by fluorimetric method; settings: BTI-TN-5B1-4, human
[9] = target: T1, Amine oxidase [flavin-containing] A; experiment: Inhibition of human recombinant MAO-A expressed in baculovirus infected BTI-TN-5B1-4 insect sells assessed as hydrogen peroxide production at 50 uM by fluorimetric method; settings: BTI-TN-5B1-4, human
[10] = target: T1, Amine oxidase [flavin-containing] A; experiment: Inhibition of human recombinant MAO-A expressed in baculovirus infected BTI-TN-5B1-4 insect sells assessed as hydrogen peroxide production at 50 uM measured after repeated washing by fluorimetric method; settings: BTI-TN-5B1-4, human
[11] = target: T2, Amine oxidase [flavin-containing] B; experiment: Inhibition of human recombinant MAO-B expressed in baculovirus infected BTI-TN-5B1-4 insect sells assessed as hydrogen peroxide production at 10 nM by fluorimetric method; settings: BTI-TN-5B1-4, human

| Structure (SMILES) | inhibition (INH) [1] | IC50 [3] [nM] | other results |
| --- | --- | --- | --- |
| COc1ccc(Cc2coc3ccccc3c2=O)cc1 | Not Active | 21600 | – |
| O=C1/C(=C/c2ccc(Cl)cc2)COc2cc(Cl)cc(Cl)c21 | Not Active | 13 | – |
| COc1ccc(/C=C2\COc3ccccc3C2=O)cc1O | Not Active | 477 | – |
| O=C1/C(=C/c2ccccc2)COc2ccc(Cl)cc21 | Not Active | 331 | – |
| O=C1c2ccccc2OCC1Cc1ccc(O)cc1 (stereo unspecified) | Not Active | – | inhibition at 100 µM [2]: 40% |
| O=C(NCCN1CCOCC1)c1ccc(Cl)cc1 [MOCLOBEMIDE] | – | – | inhibition at 500 µM [5]: 11.4%; inhibition at 500 µM [6]: 86%; inhibition (INH) [7]: Not Active |
| COc1cccc(/C=C2\COc3ccccc3C2=O)c1OC | Not Active | 1920 | – |
| O=C1/C(=C/c2ccc(O)cc2)COc2ccccc21 | Not Active | 55.4 | – |
| COc1cc(/C=C2\COc3ccccc3C2=O)ccc1O | – | 104 | inhibition at 100 µM [1]: 40% |
| O=c1c(Cc2ccccc2)coc2ccccc12 | Not Active | – | inhibition (INH) [2]: Not Active |
| COc1ccc(/C=C2\COc3ccccc3C2=O)c(OC)c1OC | Not Active | 1310 | – |
| O=c1c(Cc2ccc(Cl)cc2)coc2cc(Cl)cc(Cl)c12 | – | 439 | inhibition at 100 µM [1]: 40% |
| O=C1/C(=C/c2ccc(O)c(O)c2)COc2ccccc21 | – | 141 | IC50 [4]: 4.74 µM; Ratio IC50 (Homo sapiens): 34 |
| O=c1c(Cc2ccc(Cl)cc2)coc2ccc(Cl)cc12 | Not Active | – | inhibition at 100 µM [2]: 40% |
| O=C1c2c(Cl)cc(Cl)cc2OCC1Cc1ccc(Cl)cc1 (stereo unspecified) | Not Active | 4590 | – |
| CN(C)c1ccc(/C=C2\COc3ccccc3C2=O)cc1 | Not Active | 8.51 | – |
| COc1ccc(/C=C2\COc3ccccc3C2=O)cc1 | Not Active | 58.9 | – |
| O=C1/C(=C/c2ccc(O)cc2)COc2cc(O)cc(O)c21 | – | 8.61 | IC50 [4]: 11.5 µM; inhibition at 0.01 µM [8]: 36.2%; inhibition at 50 µM [9]: 68.3%; Ratio IC50 (Homo sapiens): 1330; inhibition at 50 µM [10]: 61.8%; inhibition at 0.01 µM [11]: 48.7% |

Continued, in another order:

| inhibition (INH) [1] | IC50 [3] [nM] | Structure (SMILES) | other results |
| --- | --- | --- | --- |
| Not Active | – | O=C(O)c1cc(/C=C2\COc3ccccc3C2=O)ccc1O | inhibition (INH) [2]: Not Active |
| Not Active | 3070 | O=C1c2cc(Cl)ccc2OCC1Cc1ccc(Cl)cc1 (stereo unspecified) | – |
| Not Active | 1570 | COc1ccc(/C=C2\COc3cc(OC)cc(OC)c3C2=O)cc1 | – |
| Not Active | 480 | O=C1/C(=C/c2ccccc2)COc2ccccc21 | – |
| Not Active | – | O=c1c(Cc2ccc(Cl)cc2)coc2ccccc12 | inhibition (INH) [2]: Not Active |
| Not Active | 20700 | COc1cc(/C=C2\COc3ccccc3C2=O)cc(OC)c1OC | – |
| Not Active | 58500 | O=C1c2ccccc2OCC1Cc1ccccc1 (stereo unspecified) | – |
| Not Active | 491 | O=C1/C(=C/c2ccc(O)c([N+](=O)[O-])c2)COc2ccccc21 | – |
| – | 1060 | CC(=O)Nc1ccc(/C=C2\COc3ccccc3C2=O)cc1 | IC50 [4]: 2.1 µM; Ratio IC50 (Homo sapiens): 2 |
| Not Active | 248 | COc1ccc(/C=C2\COc3ccccc3C2=O)c(OC)c1 | – |
| Not Active | 7370 | O=C1c2ccccc2OCC1Cc1ccc(Cl)cc1 (stereo unspecified) | – |
| Not Active | 31.8 | O=C1/C(=C/c2ccc(Cl)cc2)COc2ccc(Cl)cc21 | – |
| Not Active | 154 | O=C1/C(=C/c2ccc(Cl)cc2)COc2ccccc21 | – |
| – | 484 | Nc1cc(/C=C2\COc3ccccc3C2=O)ccc1O | IC50 [4]: 1.44 µM; Ratio IC50 (Homo sapiens): 3 |
| Not Active | – | O=c1c(Cc2ccc(O)cc2)coc2ccccc12 | inhibition at 100 µM [2]: 40% |
| Not Active | – | COc1ccc(Cc2coc3cc(OC)cc(OC)c3c2=O)cc1 | inhibition at 100 µM [2]: 40% |
| – | 1330 | COc1ccc(/C=C2\COc3ccccc3C2=O)c(O)c1 | inhibition at 100 µM [1]: 40% |
| Not Active | 879 | Nc1ccc(/C=C2\COc3ccccc3C2=O)cc1 | – |
